From ChEMBL document CHEMBL1132712, “Bisphosphonate prodrugs: synthesis and in vitro evaluation of novel clodronic acid dianhydrides as bioreversible prodrugs of clodronate” (J Med Chem, 1999)

Columns and labels:
[1] = (§1) Rate data for enzymatic hydrolysis in 80% human serum at pH 7.4; format: ADME, organism-based
[2] = as §1; format: ADME
[3] = The apparent partition coefficient at pH 7.4; format: physicochemical; conditions: octanol/water
Outline: (§2)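 1-Octanol/phosphate buffer (50 mM, μ = 0.15) at pH 2.0 or 7.4. Prodrug (0.8–1.5 mg) in 1.0 mL buffer shaken with 5.0 mL octanol, 1 h at pH 7.4 or 5 min at pH 2.0. Phases separated by centrifugation. Aqueous concentration measured by HPLC before and after shaking. Triplicate, mean reported.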

[4] = The aqueous solubility in phosphate buffer; format: physicochemical; conditions: read-out: S
Outline: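 Excess solid added to phosphate buffer (50 mM, μ = 0.15, pH 7.4) at room temperature and vortexed 30 min. pH checked and adjusted during solubilization. Suspension centrifuged and filtered (0.45 membrane). Filtrate quantified by HPLC.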

[5] = The apparent partition coefficient at pH 2.0; format: physicochemical; conditions: octanol/water; outline: as §2
[6] = Rate data in phosphate buffer at pH 2.0; format: ADME
Outline: (§3)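 Chemical hydrolysis at 37 °C in phosphate buffer (50 mM, μ = 0.15) at pH 2.0 or 7.4. Prodrug (12 mg) dissolved in preheated buffer. Samples withdrawn at intervals and assayed by HPLC. Pseudo-first-order rate constants calculated from the buffer hydrolysis data.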

[7] = Rate data in phosphate buffer at pH 7.4; format: ADME; outline: as §3
[8] = (§4) Rate data for enzymatic hydrolysis in 80% human serum at pH 7.4; Completely hydrolyzed during 1 min; format: ADME; conditions: pH 7.4, 1 min
Homo sapiens = species: Homo sapiens; assay: as §4; format: ADME, organism-based; conditions: pH 7.4, 1 min

SMILES | half-life [1] | K obs [2] | logD [3] | solubility [4] | logD [5] | K obs [6] | half-life [6] | K obs [7] | half-life [7] | K obs [8] | T1/2 (Homo sapiens)
CC(C)(C)C(=O)OP(=O)([O-])C(Cl)(Cl)P(=O)([O-])OC(=O)C(C)(C)C.[Na+].[Na+] | 3.3 h | 0.0035 min⁻¹ | -2.3 | 23.5 mg/mL | -2 | 0.0013 min⁻¹ | 8.6 h | 0.000015 min⁻¹ | 790 h |  | 
CCCC(=O)OP(=O)([O-])C(Cl)(Cl)P(=O)([O-])OC(=O)CCC.[Na+].[Na+] |  |  | -2.3 | 172 mg/mL | -1.9 | 0.014 min⁻¹ | 0.817 h | 0.00037 min⁻¹ | 31.3 h | Completely hydrolyzed during 1 min | Completely hydrolyzed during 1 min
O=C(OP(=O)([O-])C(Cl)(Cl)P(=O)([O-])OC(=O)c1ccccc1)c1ccccc1.[Na+].[Na+] |  |  | -2.3 | 6 mg/mL | -1.5 | 0.00004 min⁻¹ | 286 h | 0.000049 min⁻¹ | 235 h | Completely hydrolyzed during 1 min | Completely hydrolyzed during 1 min
CC(=O)OP(=O)([O-])C(Cl)(Cl)P(=O)([O-])OC(C)=O.[Na+].[Na+] |  |  | -2.2 | 190 mg/mL | -1.4 | 0.016 min⁻¹ | 0.75 h | 0.00076 min⁻¹ | 15.2 h | Completely hydrolyzed during 1 min | Completely hydrolyzed during 1 min
